pIC50: −log10 of the molar value.
Tests used:
[1] = target: T1, Beta-secretase 1 (Homo sapiens, UniProt P56817); assay: Inhibition of human recombinant BACE1 using fluorescent peptide substrate at 10 ug/ml after 5 mins
Procedure, shortened: (§1)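 FRET assay using a peptide substrate carrying a fluorophore and quencher on either side of a β-secretase cleavage site. Recombinant human BACE-1 was diluted in 0.1 M sodium acetate (pH 4.0) and added to the samples, then shaken 5 min. Fluorogenic Peptide Substrate IV in the same buffer was added and shaken 5 min. Read-out: ex 320 nm/em 405 nm; activity taken as ΔF/min relative to standard.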

[2] = target: T1, Beta-secretase 1; assay: Inhibition of human recombinant BACE1 using fluorescent peptide substrate after 5 mins; procedure, shortened: as §1

T1 sequence (P56817 whole entry): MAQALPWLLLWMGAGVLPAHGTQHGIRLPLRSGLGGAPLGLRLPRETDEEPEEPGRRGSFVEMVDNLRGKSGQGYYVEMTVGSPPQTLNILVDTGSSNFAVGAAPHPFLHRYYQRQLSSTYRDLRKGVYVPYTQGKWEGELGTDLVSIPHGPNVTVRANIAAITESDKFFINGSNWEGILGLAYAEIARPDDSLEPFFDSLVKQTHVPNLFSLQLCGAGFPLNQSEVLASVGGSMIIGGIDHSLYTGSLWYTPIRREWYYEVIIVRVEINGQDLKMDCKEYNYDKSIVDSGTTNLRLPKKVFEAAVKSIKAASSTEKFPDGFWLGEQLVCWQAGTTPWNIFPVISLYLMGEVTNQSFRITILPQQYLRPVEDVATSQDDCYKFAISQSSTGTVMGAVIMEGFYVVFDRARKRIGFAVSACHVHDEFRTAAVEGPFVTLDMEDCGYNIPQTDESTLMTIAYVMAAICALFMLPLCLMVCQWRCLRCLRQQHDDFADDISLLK

SMILES	inhibition [1]	pIC50 [2]
CC(C)CNC(=O)[C@H](C)C[C@H](O)[C@H](CC(C)C)NC(=O)[C@H](Cc1ccccc1)NC(=O)c1ccc([N+](=O)[O-])cc1	1.47%	4.80
CC(C)CNC(=O)[C@H](C)C[C@H](O)[C@H](CC(C)C)NC(=O)[C@H](Cc1ccccc1)NC(=O)c1ccc2c(c1)OCO2	16.2%	5.09
CC(C)CNC(=O)[C@H](C)C[C@H](O)[C@H](CC(C)C)NC(=O)[C@H](Cc1ccc([N+](=O)[O-])cc1)NC(=O)c1cccc(Cl)c1	25.7%	–
CC(C)CNC(=O)[C@H](C)C[C@H](O)[C@H](CC(C)C)NC(=O)[C@H](Cc1ccc([N+](=O)[O-])cc1)NC(=O)c1cccc2ccccc12	-4.43%	–
CC(C)CNC(=O)[C@H](C)C[C@H](O)[C@H](CC(C)C)NC(=O)[C@H](Cc1ccc([N+](=O)[O-])cc1)NC(=O)c1ccc([N+](=O)[O-])cc1	10.5%	5.58
CC(C)[C@H](NC(=O)[C@H](Cc1ccccc1)NC(=O)OC(C)(C)C)[C@@H](O)C[C@@H](C)C(=O)NCc1ccccc1	23%	–
CC(C)CNC(=O)[C@H](C)C[C@H](O)[C@H](CC(C)C)NC(=O)[C@H](Cc1ccccc1)NC(=O)/C=C/c1ccc(C(F)(F)F)cc1	59.7%	4.71
COc1ccc(C(=O)N[C@@H](Cc2ccc([N+](=O)[O-])cc2)C(=O)N[C@@H](CC(C)C)[C@@H](O)C[C@@H](C)C(=O)NCC(C)C)cc1OC	18.3%	5.42
CC(C)CNC(=O)[C@H](C)C[C@H](O)[C@H](CC(C)C)NC(=O)[C@H](Cc1ccc([N+](=O)[O-])cc1)NC(=O)c1cc([N+](=O)[O-])cc([N+](=O)[O-])c1	7.61%	–
CC(C)CNC(=O)[C@H](C)C[C@H](O)[C@H](CC(C)C)NC(=O)[C@H](Cc1ccc([N+](=O)[O-])cc1)NC(=O)c1ccc2c(c1)OCO2	40.3%	–
CC(C)CNC(=O)[C@H](C)C[C@H](O)[C@H](CC(C)C)NC(=O)[C@H](Cc1ccccc1)NC(=O)c1cc([N+](=O)[O-])cc([N+](=O)[O-])c1	0.91%	–
CC(C)CNC(=O)[C@H](C)C[C@H](O)[C@H](CC(C)C)NC(=O)[C@H](Cc1ccccc1)NC(=O)c1cccc2ccccc12	-0.1%	5.33
COc1ccc(CC(=O)N[C@@H](CO)C(=O)N[C@@H](CC(C)C)[C@@H](O)C[C@@H](C)C(=O)NCc2ccccc2)cc1	25.1%	–
CC(C)C[C@H](NC(=O)[C@H](CO)NC(=O)/C=C/c1ccc(C(F)(F)F)cc1)[C@@H](O)C[C@@H](C)C(=O)NCc1ccccc1	16.4%	–
CC(C)CNC(=O)[C@H](C)C[C@H](O)[C@H](CC(C)C)NC(=O)[C@H](Cc1ccc([N+](=O)[O-])cc1)NC(=O)c1ccc(Cl)cc1Cl	22.2%	5.37
CC(C)CNC(=O)[C@H](C)C[C@H](O)[C@H](CC(C)C)NC(=O)[C@H](Cc1ccccc1)NC(=O)c1ccc(Cl)cc1Cl	20.3%	–
CC(C)CNC(=O)[C@H](C)C[C@H](O)[C@H](CC(C)C)NC(=O)[C@H](Cc1ccc([N+](=O)[O-])cc1)NC(=O)/C=C/c1ccc(C(F)(F)F)cc1	0.13%	5.42
CC(C)CNC(=O)[C@H](C)C[C@H](O)[C@H](CC(C)C)NC(=O)[C@H](Cc1ccc([N+](=O)[O-])cc1)NC(=O)/C=C/c1ccccc1	37.2%	–

Second part, the molecule after the results:

inhibition [1]	pIC50 [2]	SMILES
0.91%	–	CC(C)C[C@H](NC(=O)OC(C)(C)C)C(=O)N[C@@H](Cc1ccccc1)C(=O)N[C@@H](CC(C)C)[C@@H](O)C[C@@H](C)C(=O)NCc1ccccc1
11.2%	5.16	CC(C)CNC(=O)[C@H](C)C[C@H](O)[C@H](CC(C)C)NC(=O)[C@H](Cc1ccccc1)NC(=O)c1ccccc1
-2.37%	–	CC(C)CNC(=O)[C@H](C)C[C@H](O)[C@H](CC(C)C)NC(=O)[C@H](Cc1ccccc1)NC(=O)[C@@H](NC(=O)OC(C)(C)C)C(C)C
54.6%	5.64	CC(C)CNC(=O)[C@H](C)C[C@H](O)[C@H](CC(C)C)NC(=O)[C@H](Cc1ccccc1)NC(=O)[C@H](CC(C)C)NC(=O)OC(C)(C)C
25.8%	–	CC(C)CNC(=O)[C@H](C)C[C@H](O)[C@@H](NC(=O)[C@H](Cc1ccccc1)NC(=O)OC(C)(C)C)C(C)C
16.9%	–	CC(C)CNC(=O)[C@H](C)C[C@H](O)[C@H](CC(C)C)NC(=O)[C@H](Cc1ccccc1)NC(=O)c1cccc(Cl)c1
14.7%	–	COc1ccc(C(=O)N[C@@H](Cc2ccccc2)C(=O)N[C@@H](CC(C)C)[C@@H](O)C[C@@H](C)C(=O)NCC(C)C)cc1OC
-0.71%	–	CC[C@H](C)[C@H](NC(=O)OC(C)(C)C)C(=O)N[C@@H](Cc1ccccc1)C(=O)N[C@@H](CC(C)C)[C@@H](O)C[C@@H](C)C(=O)NCC(C)C
-2.46%	–	CC[C@H](C)[C@H](NC(=O)OC(C)(C)C)C(=O)N[C@@H](Cc1ccccc1)C(=O)N[C@@H](C(C)C)[C@@H](O)C[C@@H](C)C(=O)NCc1ccccc1
-1.56%	–	CC(C)[C@H](NC(=O)OC(C)(C)C)C(=O)N[C@@H](Cc1ccccc1)C(=O)N[C@@H](C(C)C)[C@@H](O)C[C@@H](C)C(=O)NCc1ccccc1
22.8%	–	CC(C)CNC(=O)[C@H](C)C[C@H](O)[C@H](CC(C)C)NC(=O)[C@H](Cc1ccccc1)NC(=O)/C=C/c1ccccc1
50.5%	–	CC(C)[C@H](NC(=O)[C@H](CO)NC(=O)OC(C)(C)C)[C@@H](O)C[C@@H](C)C(=O)NCc1ccccc1
30.1%	–	CC(C)CNC(=O)[C@H](C)C[C@H](O)[C@@H](NC(=O)[C@H](Cc1ccc([N+](=O)[O-])cc1)NC(=O)OC(C)(C)C)C(C)C
